In ChEMBL document CHEMBL3352237, “Synthesis and biological evaluation of novel peptide BF2 as an antibacterial agent against clinical isolates of vancomycin-resistant enterococci” (J Med Chem, 2014):

What was measured:
Enterococcus faecalis [1] = assay: Bactericidal activity against vancomycin-resistant Enterococcus faecalis clinical isolate 7846 after 24 hrs by two-fold serial dilution method; assay type: functional; settings: isolate 7846, 24 h
Enterococcus faecium [2] = assay: Bactericidal activity against vancomycin-resistant Enterococcus faecium clinical isolate 16115 after 24 hrs by two-fold serial dilution method; assay type: functional; settings: isolate 16115, 24 h
[3] = Hemolytic activity against human RBC at 5 times MIC after 1 hr by spectrophotometry; assay type: ADME, cell-based, Erythrocyte; settings: red blood cells, read-out: Activity
Enterococcus faecalis [4] = assay: Bactericidal activity against vancomycin-resistant Enterococcus faecalis clinical isolate 7670 after 24 hrs by two-fold serial dilution method; assay type: functional; settings: isolate 7670, 24 h
Enterococcus [5] = assay: Bactericidal activity against vancomycin-resistant Enterococcus ATCC 51299 after 24 hrs by two-fold serial dilution method; assay type: functional; settings: ATCC 51299, 24 h
Enterococcus faecalis [6] = assay: Bactericidal activity against vancomycin-resistant Enterococcus faecalis clinical isolate 5814 after 24 hrs by two-fold serial dilution method; assay type: functional; settings: isolate 5814, 24 h
Enterococcus faecium [7] = assay: Bactericidal activity against vancomycin-resistant Enterococcus faecium clinical isolate 6/22 after 24 hrs by two-fold serial dilution method; assay type: functional; settings: isolate 6/22, 24 h
Enterococcus faecium [8] = assay: Bactericidal activity against vancomycin-resistant Enterococcus faecium clinical isolate 30/48 after 24 hrs by two-fold serial dilution method; assay type: functional; settings: isolate 30/48, 24 h
Enterococcus faecalis [9] = assay: Antibacterial activity against vancomycin-resistant Enterococcus faecalis clinical isolate 27728 after overnight incubation by two-fold serial dilution method; assay type: functional
Enterococcus faecium [10] = assay: Antibacterial activity against vancomycin-resistant Enterococcus faecium clinical isolate 12875 after overnight incubation by two-fold serial dilution method; assay type: functional
Enterococcus [11] = assay: Antibacterial activity against Enterococcus infected in Wistar albino rat assessed as reduction in cell count at 3 times MIC, iv after 1 hr relative to control; assay type: functional; set-up: scale not given: the % may be the effect or the level left
Procedure, shortened: (§1)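 Female Wistar albino rats, 40−45 days old, 125−150 g, 5 groups of 3. Enterococci were grown to log phase in MH broth, centrifuged at 1000g for 15 min, and diluted in PBS to 4 × 10^6 CFU/mL. Rats were inoculated i.v. and treated i.v. 1 h later with 12.5, 25 or 37.5 mg/kg peptide, PBS vehicle, or linezolid 25 mg/kg. Tail-vein blood taken 1 h post-treatment was plated on blood agar, incubated overnight at 37 °C, and colonies counted.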

Enterococcus faecium [12] = assay: Bactericidal activity against vancomycin-resistant Enterococcus faecium clinical isolate 5396 after 24 hrs by two-fold serial dilution method; assay type: functional; settings: isolate 5396, 24 h
Enterococcus faecium [13] = assay: Bactericidal activity against vancomycin-resistant Enterococcus faecium clinical isolate 7/27 after 24 hrs by two-fold serial dilution method; assay type: functional; settings: isolate 7/27, 24 h
Enterococcus faecium [14] = assay: Bactericidal activity against vancomycin-resistant Enterococcus faecium clinical isolate 5484 after 24 hrs by two-fold serial dilution method; assay type: functional; settings: isolate 5484, 24 h
Enterococcus faecium [15] = assay: Antibacterial activity against vancomycin-resistant Enterococcus faecium clinical isolate 8/224 after overnight incubation by two-fold serial dilution method; assay type: functional
Enterococcus [16] = assay: Antibacterial activity against vancomycin-resistant Enterococcus ATCC 29212 after overnight incubation by two-fold serial dilution method; assay type: functional
Enterococcus [17] = assay: Bactericidal activity against vancomycin-resistant Enterococcus ATCC 29212 assessed as log reduction at 2 times MIC after 60 to 120 mins by serial dilution method; assay type: functional
Procedure, shortened: (§2)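 Time-kill assay: enterococci exposed to peptide at 2× MIC, with viable counts read as log10 CFU/mL over a 60–120 min exposure. Run on ATCC 29212 and a clinical isolate.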

Enterococcus faecalis [18] = assay: Bactericidal activity against vancomycin-resistant Enterococcus faecalis clinical isolate 22/203 after 24 hrs by two-fold serial dilution method; assay type: functional; settings: isolate 22/203, 24 h
Enterococcus faecium [19] = assay: Antibacterial activity against vancomycin-resistant Enterococcus faecium clinical isolate 6/22 after overnight incubation by two-fold serial dilution method; assay type: functional
Enterococcus faecalis [20] = assay: Antibacterial activity against vancomycin-resistant Enterococcus faecalis clinical isolate 7079 after overnight incubation by two-fold serial dilution method; assay type: functional
Enterococcus faecium [21] = assay: Bactericidal activity against vancomycin-resistant Enterococcus faecium clinical isolate 13246 after 24 hrs by two-fold serial dilution method; assay type: functional; settings: isolate 13246, 24 h
Enterococcus faecium [22] = assay: Antibacterial activity against vancomycin-resistant Enterococcus faecium clinical isolate 28/211 after overnight incubation by two-fold serial dilution method; assay type: functional
Enterococcus [23] = assay: Antibacterial activity against Enterococcus infected in iv dosed Wistar albino rat assessed as reduction in cell count after 1 hr relative to control; assay type: functional, organism-based
Procedure, shortened: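 Female Wistar albino rats, 40−45 days old, 125−150 g, 5 groups of 3. Enterococci grown in MH broth to log phase, spun at 1000g for 15 min, diluted in PBS to 4 × 10^6 CFU/mL and inoculated i.v. Treatment i.v. 1 h later at 12.5, 25 or 37.5 mg/kg. Vehicle was 0.1 mL PBS i.v.; linezolid 25 mg/kg i.v. was the positive control. Tail-vein blood taken 1 h after treatment, plated on blood agar, incubated at 37 °C in ambient air overnight, and colonies counted.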

Enterococcus faecium [24] = assay: Antibacterial activity against vancomycin-resistant Enterococcus faecium clinical isolate 16475 after overnight incubation by two-fold serial dilution method; assay type: functional
Enterococcus [25] = assay: Antibacterial activity against Enterococcus infected in Wistar albino rat assessed as reduction in cell count at MIC, iv after 1 hr relative to control; assay type: functional; set-up: scale not given: the % may be the effect or the level left; procedure, shortened: as §1
Enterococcus faecalis [26] = assay: Bactericidal activity against vancomycin-resistant Enterococcus faecalis clinical isolate 5642 after 24 hrs by two-fold serial dilution method; assay type: functional; settings: isolate 5642, 24 h
Enterococcus faecalis [27] = assay: Antibacterial activity against vancomycin-resistant Enterococcus faecalis clinical isolate 22626 after overnight incubation by two-fold serial dilution method; assay type: functional
Enterococcus faecalis [28] = assay: Bactericidal activity against vancomycin-resistant Enterococcus clinical isolate assessed as log reduction at 2 times MIC after 60 to 120 mins by serial dilution method; assay type: functional; procedure, shortened: as §2
Enterococcus faecium [29] = assay: Bactericidal activity against vancomycin-resistant Enterococcus faecium clinical isolate 15/213 after 24 hrs by two-fold serial dilution method; assay type: functional; settings: isolate 15/213, 24 h
Enterococcus faecalis [30] = assay: Bactericidal activity against vancomycin-resistant Enterococcus faecalis clinical isolate 22626 after 24 hrs by two-fold serial dilution method; assay type: functional; settings: isolate 22626, 24 h
Enterococcus faecium [31] = assay: Antibacterial activity against vancomycin-resistant Enterococcus faecium clinical isolate 31386 after overnight incubation by two-fold serial dilution method; assay type: functional
Enterococcus faecium [32] = assay: Bactericidal activity against vancomycin-resistant Enterococcus faecium clinical isolate 27/221 after 24 hrs by two-fold serial dilution method; assay type: functional; settings: isolate 27/221, 24 h
Enterococcus faecium [33] = assay: Antibacterial activity against vancomycin-resistant Enterococcus faecium clinical isolate 15/213 after overnight incubation by two-fold serial dilution method; assay type: functional
Enterococcus [34] = assay: Antibacterial activity against vancomycin-resistant Enterococcus clinical isolate after 18 to 20 hrs by checkerboard titration method in presence of vancomycin; assay type: functional
Enterococcus faecium [35] = assay: Antibacterial activity against vancomycin-resistant Enterococcus faecium clinical isolate 17301 after overnight incubation by two-fold serial dilution method; assay type: functional
Enterococcus faecium [36] = assay: Antibacterial activity against vancomycin-resistant Enterococcus faecium clinical isolate 31176 after overnight incubation by two-fold serial dilution method; assay type: functional
Enterococcus faecium [37] = assay: Antibacterial activity against vancomycin-resistant Enterococcus faecium clinical isolate 16115 after overnight incubation by two-fold serial dilution method; assay type: functional
Enterococcus faecium [38] = assay: Antibacterial activity against vancomycin-resistant Enterococcus faecium clinical isolate 30/48 after overnight incubation by two-fold serial dilution method; assay type: functional
Enterococcus faecalis [39] = assay: Bactericidal activity against vancomycin-resistant Enterococcus faecalis clinical isolate 7079 after 24 hrs by two-fold serial dilution method; assay type: functional; settings: isolate 7079, 24 h

For H-RWRLLLLKKH-OH, the MBC (Enterococcus faecalis [1]) was 25 µg/mL, the MBC (Enterococcus faecium [2]) was 25 µg/mL and the hemolysis at 1 h, 5 times MIC [3] was under 5%. It also gave an MBC (Enterococcus faecalis [4]) of 25 µg/mL, an MBC (Enterococcus [5]) of 25 µg/mL and an MBC (Enterococcus faecalis [6]) of 25 µg/mL. It also gave an MBC (Enterococcus faecium [7]) of 25 µg/mL, an MBC (Enterococcus faecium [8]) of 25 µg/mL and an MIC (Enterococcus faecalis [9]) of 6.25 µg/mL. For the same substance, the MIC (Enterococcus faecium [10]) was 12.5 µg/mL, the Activity (Enterococcus [11]) was 82% and the MBC (Enterococcus faecium [12]) was 25 µg/mL. The MBC (Enterococcus faecium [13]) was 25 µg/mL, the MBC (Enterococcus faecium [14]) was 25 µg/mL and the MIC (Enterococcus faecium [15]) was 12.5 µg/mL. The MIC (Enterococcus [16]) was 25 µg/mL, the MBC (Enterococcus [17]) was 25 µg/mL and the MBC (Enterococcus faecalis [18]) was 25 µg/mL. The MIC (Enterococcus faecium [19]) was 12.5 µg/mL, the MIC (Enterococcus faecalis [20]) was 12.5 µg/mL and the MBC (Enterococcus faecium [21]) was 25 µg/mL. For the same substance, the MIC (Enterococcus faecium [22]) was 12.5 µg/mL, the Activity (Enterococcus [23]) was “Dose-dependent effect” and the MIC (Enterococcus faecium [24]) was 12.5 µg/mL. It also gave an Activity (Enterococcus [25]) of 73%, an MBC (Enterococcus faecalis [26]) of 25 µg/mL and an MIC (Enterococcus faecalis [27]) of 12.5 µg/mL. It also gave an MBC (Enterococcus faecalis [28]) of 25 µg/mL, an MBC (Enterococcus faecium [29]) of 25 µg/mL and an MBC (Enterococcus faecalis [30]) of 25 µg/mL. For the same substance, the MIC (Enterococcus faecium [31]) was 6.25 µg/mL, the MBC (Enterococcus faecium [32]) was 25 µg/mL and the MIC (Enterococcus faecium [33]) was 6.25 µg/mL. The “fractional inhibitory concentration index (FICI)” value (Enterococcus [34]) was 0.25, the MIC (Enterococcus faecium [35]) was 6.25 µg/mL and the MIC (Enterococcus faecium [36]) was 6.25 µg/mL. For the same substance, the MIC (Enterococcus faecium [37]) was 12.5 µg/mL, the MIC (Enterococcus faecium [38]) was 12.5 µg/mL and the MBC (Enterococcus faecalis [39]) was 25 µg/mL.
